Measured values from article PMC9064382 (RSC Advances, 2019).

What was measured:
Assay type in all cases: in vitro ADME
hOATP1B1 = biological target: T1, hOATP1B1 (Homo sapiens, UniProt Q9Y6L6)
T1 sequence (Q9Y6L6 1-691): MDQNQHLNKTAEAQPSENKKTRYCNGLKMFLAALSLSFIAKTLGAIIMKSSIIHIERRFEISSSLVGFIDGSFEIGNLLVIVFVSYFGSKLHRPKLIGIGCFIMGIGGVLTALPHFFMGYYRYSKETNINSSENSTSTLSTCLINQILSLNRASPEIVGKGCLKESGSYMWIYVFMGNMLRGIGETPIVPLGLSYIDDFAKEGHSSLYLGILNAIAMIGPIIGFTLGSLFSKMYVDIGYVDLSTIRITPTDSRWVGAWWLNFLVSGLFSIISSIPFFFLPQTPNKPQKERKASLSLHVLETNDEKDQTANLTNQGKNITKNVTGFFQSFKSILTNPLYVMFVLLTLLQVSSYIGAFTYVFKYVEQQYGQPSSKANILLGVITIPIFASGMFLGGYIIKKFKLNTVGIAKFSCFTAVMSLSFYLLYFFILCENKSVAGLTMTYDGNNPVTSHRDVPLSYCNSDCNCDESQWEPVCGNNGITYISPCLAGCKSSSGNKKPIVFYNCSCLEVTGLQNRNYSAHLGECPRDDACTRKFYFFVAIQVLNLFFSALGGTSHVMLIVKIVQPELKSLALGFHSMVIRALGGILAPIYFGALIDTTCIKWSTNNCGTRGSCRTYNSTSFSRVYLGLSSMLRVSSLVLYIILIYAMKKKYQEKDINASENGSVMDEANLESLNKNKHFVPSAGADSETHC

hOCT2 = biological target: T2, hOCT2 (Homo sapiens, UniProt O15244); experiment: Inhibition of 14C-TEA uptake in hOCT2-transfected cells by liquorice ingredients; settings: 5 min
T2 sequence (O15244 1-555): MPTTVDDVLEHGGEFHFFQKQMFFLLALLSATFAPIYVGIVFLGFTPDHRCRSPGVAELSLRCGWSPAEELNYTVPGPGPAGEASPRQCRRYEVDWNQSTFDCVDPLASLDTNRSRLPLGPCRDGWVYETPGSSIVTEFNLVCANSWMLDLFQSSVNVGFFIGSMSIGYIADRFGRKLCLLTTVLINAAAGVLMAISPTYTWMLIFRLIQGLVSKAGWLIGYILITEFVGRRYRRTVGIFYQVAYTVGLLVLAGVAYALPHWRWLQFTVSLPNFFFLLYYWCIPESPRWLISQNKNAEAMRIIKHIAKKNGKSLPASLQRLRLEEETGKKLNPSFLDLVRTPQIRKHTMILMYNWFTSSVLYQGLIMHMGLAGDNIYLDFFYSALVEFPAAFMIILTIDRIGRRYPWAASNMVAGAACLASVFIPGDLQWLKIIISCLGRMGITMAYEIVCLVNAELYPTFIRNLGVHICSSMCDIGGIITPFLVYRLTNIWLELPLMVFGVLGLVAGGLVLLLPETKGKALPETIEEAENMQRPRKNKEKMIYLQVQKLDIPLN

hOCT1 = biological target: T3, hOCT1 (Homo sapiens, UniProt O15245); experiment: Inhibition of 14C-TEA uptake in hOCT1-transfected cells by liquorice ingredients; settings: read-out: IC50 on hOCT1; 14C-TEA probe, 5 min
T3 sequence (O15245 1-554): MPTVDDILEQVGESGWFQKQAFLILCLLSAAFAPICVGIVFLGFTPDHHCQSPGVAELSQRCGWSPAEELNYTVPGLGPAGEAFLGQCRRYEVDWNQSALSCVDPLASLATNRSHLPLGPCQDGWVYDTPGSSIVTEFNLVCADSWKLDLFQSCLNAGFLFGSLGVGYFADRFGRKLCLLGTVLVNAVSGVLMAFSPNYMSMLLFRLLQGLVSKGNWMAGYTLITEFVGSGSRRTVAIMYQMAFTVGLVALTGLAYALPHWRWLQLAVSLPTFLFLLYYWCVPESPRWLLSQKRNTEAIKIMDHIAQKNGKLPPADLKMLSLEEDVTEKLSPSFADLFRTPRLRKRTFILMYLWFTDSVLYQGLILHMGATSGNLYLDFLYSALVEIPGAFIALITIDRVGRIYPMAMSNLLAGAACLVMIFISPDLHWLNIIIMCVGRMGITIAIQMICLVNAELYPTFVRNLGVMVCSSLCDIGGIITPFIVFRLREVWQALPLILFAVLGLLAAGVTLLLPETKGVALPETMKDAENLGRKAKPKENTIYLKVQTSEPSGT
In short: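 Transfected and mock cells were seeded at 2 × 10^5/well and grown 48 h. They were then exposed at 37 °C to test compound at 1, 3, 10, 30 and 100 μmol L−1 (DMSO <0.2%) with either 5 μmol L−1 14C-PAH for 2 min (hOAT1) or 5 μmol L−1 14C-TEA for 5 min (hOCT1). Uptake was stopped with cold DPBS and three rinses, cells lysed in 0.1 mol L−1 NaOH, counted by liquid scintillation (dpm), and IC50 calculated.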

hOATP1B3 = biological target: T4, hOATP1B3 (Homo sapiens, UniProt Q9NPD5)
T4 sequence (Q9NPD5 1-702): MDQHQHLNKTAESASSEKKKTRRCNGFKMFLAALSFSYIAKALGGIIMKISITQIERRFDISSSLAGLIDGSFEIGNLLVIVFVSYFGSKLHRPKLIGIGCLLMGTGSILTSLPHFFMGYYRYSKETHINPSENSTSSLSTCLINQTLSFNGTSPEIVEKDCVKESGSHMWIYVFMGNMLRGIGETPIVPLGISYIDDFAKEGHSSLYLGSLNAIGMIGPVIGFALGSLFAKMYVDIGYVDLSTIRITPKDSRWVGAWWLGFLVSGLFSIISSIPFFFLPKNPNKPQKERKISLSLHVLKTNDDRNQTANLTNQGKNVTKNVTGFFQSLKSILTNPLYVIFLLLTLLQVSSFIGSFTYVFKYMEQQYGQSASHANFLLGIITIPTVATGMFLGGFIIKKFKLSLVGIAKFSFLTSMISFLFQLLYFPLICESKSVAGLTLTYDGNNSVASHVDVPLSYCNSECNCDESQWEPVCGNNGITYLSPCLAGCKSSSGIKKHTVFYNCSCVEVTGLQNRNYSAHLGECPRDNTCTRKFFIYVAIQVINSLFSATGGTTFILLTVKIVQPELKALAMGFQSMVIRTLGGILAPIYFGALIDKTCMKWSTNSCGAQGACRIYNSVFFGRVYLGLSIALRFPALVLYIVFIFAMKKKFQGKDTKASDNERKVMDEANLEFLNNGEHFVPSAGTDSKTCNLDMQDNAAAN

`C=CC(C)(C)c1cc(/C=C/C(=O)c2ccc(O)cc2)c(OC)cc1O` [licochalcone A] was tested, and the IC50 (hOATP1B1; read-out: IC50 on hOATP1B1, 3H-ES probe, 2 min) was 1.27 µM, the “inhibition of hOATP1B1” value (hOATP1B1; screening at 100 μm) was “strong inhibitors” and the “inhibitory rate on hOCT2” value (hOCT2; 100 μm, 5 μmol L^−1 14C-TEA) was 91.76%. The IC50 (hOCT2; read-out: IC50 on hOCT2, 14C-TEA probe) was 6.61 µM, the IC50 (hOCT1) was 14 µM and the IC50 (hOATP1B3; read-out: IC50 on hOATP1B3, 3H-ES probe, 2 min) was 1.91 µM. For the same molecule, the “inhibition of hOATP1B3” value (hOATP1B3; screening at 100 μm) was “strong inhibitors”.
